The other results are listed elsewhere or left out. Unmarked numbers belong to inactive results. Calls of active or inactive are those of the source.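 How the source made its calls, unless noted: active means primary screen active, with duplicate mean exceeding buffer control mean plus 3 SD of buffer wells (cut at about 28% in these data); inactive means the rest.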

Sequence of Potassium voltage-gated channel subfamily E member 1 (Homo sapiens) + Potassium voltage-gated channel subfamily KQT member 1 (Homo sapiens) (P51787 whole entry, looked up): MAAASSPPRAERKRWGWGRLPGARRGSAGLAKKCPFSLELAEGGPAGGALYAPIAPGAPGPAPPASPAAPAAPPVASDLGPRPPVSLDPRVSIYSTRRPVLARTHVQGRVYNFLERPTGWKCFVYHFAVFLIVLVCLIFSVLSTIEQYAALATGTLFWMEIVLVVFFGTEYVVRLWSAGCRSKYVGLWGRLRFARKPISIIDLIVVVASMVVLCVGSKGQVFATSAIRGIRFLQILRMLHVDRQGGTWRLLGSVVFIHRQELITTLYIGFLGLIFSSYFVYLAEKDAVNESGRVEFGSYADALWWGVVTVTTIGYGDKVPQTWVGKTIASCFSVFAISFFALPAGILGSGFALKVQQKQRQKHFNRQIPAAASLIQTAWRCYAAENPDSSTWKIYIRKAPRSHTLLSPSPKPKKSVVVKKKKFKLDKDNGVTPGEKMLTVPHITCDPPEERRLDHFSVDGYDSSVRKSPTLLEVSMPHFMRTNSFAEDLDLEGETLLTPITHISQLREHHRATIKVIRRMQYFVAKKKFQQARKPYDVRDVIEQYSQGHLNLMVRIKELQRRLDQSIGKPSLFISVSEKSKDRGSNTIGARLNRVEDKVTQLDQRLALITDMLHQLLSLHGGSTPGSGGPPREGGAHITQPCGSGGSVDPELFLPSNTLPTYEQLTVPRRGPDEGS
Sequence of Potassium voltage-gated channel subfamily KQT member 1 (Homo sapiens) (P51787 whole entry, looked up): as above

One experiment addresses Potassium voltage-gated channel subfamily KQT member 1 (Homo sapiens) (UniProt P51787). As to the kind of experiment: KCNQ1 potassium channel inhibitors, confirmation, cell-based, Tl flux, duplicate (AID 588353).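 Further: 0% = buffer control ratio and 100% = XE991 inhibitor control ratio.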 The conditions noted are these: KCNQ1 cell line, FluxOR thallium flux fluorescence; at 10 µM; hits give high values. The procedure, abridged:
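Read-out basis: Percent inhibition of fluorescence change ratio, scaled buffer to XE991 | Assay system: KCNQ1 CHO cells | Times: Compound exposure 20 min at room temperature | Repeats: Duplicate | Control set: Buffer and XE991 | Measured by: FluxOR thallium flux fluorescence, 10 s baseline plus 110 s | Reagent: Thallium-potassium depolarizing stimulus buffer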
Take `FC(F)(F)c1cccc(NC(=S)Nc2cccc(Cl)c2)c1`: the inhibition was 112% (active).
Regarding `S=C(NCc1ccc(Cl)cc1)NC12CC3CC(CC(C3)C1)C2`, the inhibition is 143% (active).
Same read-out and setting: as for `CC(=O)N(C1=C(Cl)C(=O)c2ccccc2C1=O)c1ccc(C(=O)O)cc1`, the figure is 158% (active); as for `CCc1ccc(-c2nn(-c3ccccc3)cc2CSC(=N)N)cc1`, 126% (active).
Same read-out and setting: as for `Cc1ccc2nc(C)c3c(c2c1)N(c1ccccc1)CC3`, the figure is 46% (active).

Test system in another experiment: not listed separately
As to the kind of experiment: thallium flux effects in parental CHO cells, counter-screen for KCNQ1 inhibitor project, cell-based, Tl flux (AID 588366;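 active means mean of duplicate thallium-flux fluorescence ratios in parental host cells more than 5 SD below the buffer control mean, cut at about 0.38 in these data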;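 further: ratio is peak minus minimum fluorescence divided by baseline fluorescence; actives read low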). The conditions noted are these: parental CHO-K1, FluxOR thallium flux fluorescence ratio; at 10 µM; hits give low values; zero means no signal rise above baseline. The procedure, abridged: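 Assay system: untransfected parental CHO-K1 cells / Also added: depolarizing K2SO4 plus Tl2SO4 stimulus, each 12.5 mM in 5x stock / Timing: FluxOR dye loading 90 min, compound exposure 20 min, room temperature / Technique: real-time thallium-sensitive FluxOR dye fluorescence reading / Read-out: baseline-normalized fluorescence amplitude ratio, averaged over duplicates / Replicates: duplicates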
In general terms: The purpose of a counterscreen is to sort out artefacts and off-target activity.
For `FC(F)(F)c1cccc(NC(=S)Nc2cccc(Cl)c2)c1`, the fluorescence ratio (Tl flux) was 0.527.
In the case of `S=C(NCc1ccc(Cl)cc1)NC12CC3CC(CC(C3)C1)C2`, the fluorescence ratio (Tl flux) is 0.521.
Same read-out and setting: the figure for `CC(=O)N(C1=C(Cl)C(=O)c2ccccc2C1=O)c1ccc(C(=O)O)cc1` is 0.205 (active); for `CCc1ccc(-c2nn(-c3ccccc3)cc2CSC(=N)N)cc1` it is 0.302 (active).
Regarding `Cc1ccc2nc(C)c3c(c2c1)N(c1ccccc1)CC3`, the fluorescence ratio (Tl flux) is 0.419.

The target in the next experiment is Potassium voltage-gated channel subfamily KQT member 2 (Rattus norvegicus) (UniProt O88943). Kind of experiment: KCNQ2 channel inhibition, selectivity assay for KCNQ1 inhibitor project, cell-based (AID 651746;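 active means mean percent inhibition of the KCNQ2 thallium signal more than 5 SD above the buffer-only control wells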;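 on inhibition: 0% = buffer control wells and 100% = XE-991 inhibitor control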). The conditions noted are these: KCNQ2 cells, FluxOR thallium flux fluorescence, at 10 µM; hits give high values.
Sequence of Potassium voltage-gated channel subfamily KQT member 2 (Rattus norvegicus) (O88943 whole entry, looked up): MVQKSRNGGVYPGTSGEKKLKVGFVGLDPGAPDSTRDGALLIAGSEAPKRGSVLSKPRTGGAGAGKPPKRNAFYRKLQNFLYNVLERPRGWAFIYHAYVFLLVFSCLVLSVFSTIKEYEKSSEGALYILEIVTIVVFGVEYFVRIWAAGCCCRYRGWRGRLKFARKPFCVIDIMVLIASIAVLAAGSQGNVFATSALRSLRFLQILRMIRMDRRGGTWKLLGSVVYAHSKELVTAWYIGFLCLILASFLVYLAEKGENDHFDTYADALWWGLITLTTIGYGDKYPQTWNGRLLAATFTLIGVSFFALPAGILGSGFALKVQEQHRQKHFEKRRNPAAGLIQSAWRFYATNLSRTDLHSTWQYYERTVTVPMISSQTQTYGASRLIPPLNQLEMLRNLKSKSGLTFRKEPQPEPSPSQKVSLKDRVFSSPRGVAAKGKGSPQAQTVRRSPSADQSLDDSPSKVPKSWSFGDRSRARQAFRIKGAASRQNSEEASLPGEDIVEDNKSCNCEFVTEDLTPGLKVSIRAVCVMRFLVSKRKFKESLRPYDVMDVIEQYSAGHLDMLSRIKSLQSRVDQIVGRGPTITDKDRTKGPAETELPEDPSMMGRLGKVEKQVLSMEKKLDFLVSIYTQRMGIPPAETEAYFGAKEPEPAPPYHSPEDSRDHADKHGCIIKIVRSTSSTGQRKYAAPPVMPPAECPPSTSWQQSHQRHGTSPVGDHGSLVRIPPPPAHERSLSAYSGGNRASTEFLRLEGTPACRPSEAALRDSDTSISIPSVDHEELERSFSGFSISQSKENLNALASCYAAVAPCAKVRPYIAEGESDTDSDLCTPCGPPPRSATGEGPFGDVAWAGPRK
On to `FC(F)(F)c1cccc(NC(=S)Nc2cccc(Cl)c2)c1`, for which the outcome was inactive.
With `S=C(NCc1ccc(Cl)cc1)NC12CC3CC(CC(C3)C1)C2`, the compound was classed as inactive.
Turning to `CC(=O)N(C1=C(Cl)C(=O)c2ccccc2C1=O)c1ccc(C(=O)O)cc1`, the inhibition is 124% (active).
The same measure, in the same setting: as for `CCc1ccc(-c2nn(-c3ccccc3)cc2CSC(=N)N)cc1`, the figure is 114% (active); as for `Cc1ccc2nc(C)c3c(c2c1)N(c1ccccc1)CC3`, 83.7% (active).

The next experiment addresses Potassium voltage-gated channel subfamily E member 1 (Homo sapiens) + Potassium voltage-gated channel subfamily KQT member 1 (Homo sapiens) (UniProt P15382+P51787). Kind of experiment: KCNQ1/KCNE1 channel inhibition, selectivity assay for KCNQ1 inhibitor project, CHO-K1 cells, thallium flux, FluxOR (AID 652147;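 active means mean percent inhibition of duplicate wells above the buffer-only control mean plus 3 SD of those controls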). The conditions noted are these: FluxOR thallium flux fluorescence, at 10 µM. The procedure, abridged:
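test system = KCNQ1/KCNE1 cells | schedule = 20 min compound pre-incubation at room temperature | detection = FluxOR thallium influx fluorescence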
In the case of `FC(F)(F)c1cccc(NC(=S)Nc2cccc(Cl)c2)c1`, the result was inactive.
Still for that read-out and setting: the entry for `S=C(NCc1ccc(Cl)cc1)NC12CC3CC(CC(C3)C1)C2` is “inactive”; for `CCc1ccc(-c2nn(-c3ccccc3)cc2CSC(=N)N)cc1` it is “inactive”; for `Cc1ccc2nc(C)c3c(c2c1)N(c1ccccc1)CC3` it is “inactive”.

As a reminder, the inhibition is the change of the read-out against control, counted positive when it falls.

The record behind these values is PubChem BioAssay.
